Data set [1] deals with T1, 4,4'-diapophytoene desaturase (4,4'-diaponeurosporene-forming) (Staphylococcus aureus (strain USA300), UniProt Q2FDU6).
T1 sequence (Q2FDU6 whole entry): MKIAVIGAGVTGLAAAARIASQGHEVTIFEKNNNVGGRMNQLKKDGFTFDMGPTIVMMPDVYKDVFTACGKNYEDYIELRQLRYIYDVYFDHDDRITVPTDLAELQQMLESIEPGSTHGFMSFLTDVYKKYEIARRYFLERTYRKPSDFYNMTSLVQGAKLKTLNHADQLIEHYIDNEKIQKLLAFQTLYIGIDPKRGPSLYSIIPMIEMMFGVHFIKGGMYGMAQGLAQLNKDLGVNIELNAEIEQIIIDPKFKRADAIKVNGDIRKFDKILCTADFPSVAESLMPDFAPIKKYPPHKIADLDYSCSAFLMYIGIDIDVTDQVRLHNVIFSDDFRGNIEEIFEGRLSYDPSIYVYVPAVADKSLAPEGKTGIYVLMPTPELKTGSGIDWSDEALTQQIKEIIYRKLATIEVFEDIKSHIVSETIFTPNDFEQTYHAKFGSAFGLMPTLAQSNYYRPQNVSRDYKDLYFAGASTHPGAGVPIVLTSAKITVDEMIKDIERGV
Briefly: Inhibition of CrtN in methicillin-resistant Staphylococcus aureus LAC USA300 assessed as reduction in staphyloxanthin levels after 48 hrs by spectrophotometric method-based pigment inhibition assay.

Another data set concerns Trichophyton rubrum. Briefly: In vitro antifungal activity against Trichophyton rubrum after 7 days by serial dilution method. The settings on record: 168 h. Format: functional.
A short description of data set [2]: Cmax in Sprague-Dawley rat at 10 mg/kg, po administered as single dose by LC-MS/MS analysis. Format: ADME, organism-based. The settings on record: in vivo. Details: dose 10 mg/kg, route oral.
Data set [3] is described as follows: Tmax in Sprague-Dawley rat at 10 mg/kg, po administered as single dose by LC-MS/MS analysis. Format: ADME, organism-based. The settings on record: in vivo.
Data set [4] in a line: Cmax in mouse at 10 mg/kg, po administered as single dose by LC-MS/MS analysis. Format: ADME, organism-based. Details: dose 10 mg/kg, route oral. As to conditions: in vivo.
Data set [5] can be described thus: Half life in mouse at 10 mg/kg, po administered as single dose by LC-MS/MS analysis. Format: ADME, organism-based. As to conditions: in vivo.
Data set [6] has as its system Staphylococcus aureus. Kind of data set: Antibacterial activity against methicillin-resistant Staphylococcus aureus USA300 LAC assessed as change in bacterial growth at 0.2 mM […]. Format: functional.
Data set [7] concerns Staphylococcus aureus. Briefly: In vivo anti-virulence activity against Staphylococcus aureus Newman infected in BALB/c mouse model assessed as reduction in bacterial load in heart at 0.4 mg bid for 3.5 days administered intraperitoneally 6 hrs post infection by serial dilution method. Format: functional, organism-based. The procedure, abridged: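 Mice (n=10 per group) got 2.3 × 10^7 CFU S. aureus Newman by retro-orbital injection. Compound was given intraperitoneally b.i.d., either 24 h before infection (4.5 d) or 6 h after infection (3.5 d). Mice were sacrificed after 4.5 d and CFU counted in kidneys and hearts. Groups were compared by two-tailed Mann-Whitney test.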

Data set [8] has as its system Staphylococcus aureus. Kind of data set: In vivo anti-virulence activity against methicillin-resistant Staphylococcus aureus Mu50 infected in BALB/c mouse model assessed as reduction in bacterial load in heart at 0.1 mg bid for 3.5 days administered intraperitoneally 6 hrs post infection by serial dilution method. The format is functional. Details: scale not given: the % may be the effect or the level left. The procedure, abridged:
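Mice were challenged with 1.3 × 10^9 CFU Mu50. Compound was given intraperitoneally, either 24 h before or 6 h after infection. Log10 CFU was counted in kidneys and hearts.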

The test system of data set [9] is Staphylococcus aureus. Kind of data set: In vivo anti-virulence activity against methicillin-resistant Staphylococcus aureus NRS271 infected in BALB/c mouse model assessed as reduction in bacterial load in kidneys at 0.4 mg bid for 4.5 days administered intraperitoneally 24 hrs prior to infection by serial dilution method. Format: functional. Details: scale not given: the % may be the effect or the level left. The procedure, abridged: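 Mice (n=10 per group) infected retro-orbitally with S. aureus Mu50 (1.1 × 10^9 or 1.3 × 10^9 CFU) or NRS271 (2.3 × 10^8 CFU). Compound given i.p. b.i.d., either 6 h after infection for 3.5 d or 24 h before infection for 4.5 d. Mice killed after 4.5 d; log10 CFU per organ counted in kidneys and hearts. Two-tailed Mann−Whitney test.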

Data set [10] in a line: Inhibition of CrtN in methicillin-resistant Staphylococcus aureus NRS70 assessed as reduction in staphyloxanthin levels after 48 hrs by spectrophotometric method-based pigment inhibition assay.
A short description of data set [11]: Inhibition of CrtN in methicillin-resistant Staphylococcus aureus LRSA202 assessed as reduction in staphyloxanthin levels after 48 hrs by spectrophotometric method-based pigment inhibition assay.
The test system of data set [12] is Staphylococcus aureus. Kind of data set: In vivo anti-virulence activity against methicillin-resistant Staphylococcus aureus LRSA56 infected in BALB/c mouse model assessed as reduction in bacterial load in kidney at 0.1 mg bid for 3.5 days administered intraperitoneally 6 hrs post infection by serial dilution method relative to linezolid. Format: functional. Details: scale not given: the % may be the effect or the level left. The essentials:
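Mice were infected by retro-orbital injection with LRSA56 (5.0 × 10^7 CFU) or LRSA202 (7.0 × 10^7 CFU). Compound was given intraperitoneally 6 h after infection. […] Log10 CFU was counted in kidneys and hearts, with groups compared by two-tailed Mann-Whitney test.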

Data set [13] deals with Staphylococcus aureus. Briefly: In vivo anti-virulence activity against methicillin-resistant Staphylococcus aureus NF65Y infected in BALB/c mouse model assessed as reduction in bacterial load in kidney at 0.1 mg bid for 3.5 days administered intraperitoneally 6 hrs post infection by serial dilution method relative to linezolid. Format: functional, organism-based. The procedure, abridged:
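Mice infected retro-orbitally with S. aureus NF65Y (3.5 × 10^8 CFU) or XN108 (2.1 × 10^8 CFU). Test compound given i.p. b.i.d. starting 6 h post-infection. […] Log10 CFU per kidney and heart counted. Two-tailed Mann−Whitney test.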

The test system of data set [14] is Staphylococcus aureus. Kind of data set: In vivo anti-virulence activity against Staphylococcus aureus Newman infected in BALB/c mouse model assessed as reduction in bacterial load in heart at 0.2 mg bid for 3.5 days administered orally 6 hrs post infection by serial dilution method relative to control. Format: functional, organism-based. The essentials:
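Mice got 3.1 × 10^7 CFU S. aureus Newman by retro-orbital injection. Oral compound was given b.i.d. for 3.5 d, starting 6 h after infection. […] Log10 CFU was counted per kidney and per heart.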

Data set [15] concerns Rattus norvegicus. Briefly: Toxicity in Sprague-Dawley rat at 60 to 1000 mg/kg, po administered as single dose assessed as changes in water consumption measured during 2 weeks post administration. The settings on record: in vivo, 336 h. The format is organism-based. The essentials: (§1)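 Rats, 30 in total, randomised into three groups. Each received a single oral dose of 60, 250 or 1000 mg/kg on day 1. Poisoning symptoms, mortality, behaviour, water and food consumption and body weight monitored immediately and over 2 weeks.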

For data set [16], the system named is Rattus norvegicus. Kind of data set: Toxicity in Sprague-Dawley rat at 60 to 1000 mg/kg, po administered as single dose assessed as changes in body weight measured during 2 weeks post administration. Format: organism-based. As to conditions: in vivo, 336 h. The essentials:
as §1

Data set [17] relates to Staphylococcus aureus. Briefly: Antibacterial activity against Staphylococcus aureus Newman derived after 12 passage by broth dilution method. Format: functional. For orientation: Broth dilution looks for growth in wells or tubes with falling amounts of substance.
In data set [18] the test system is Staphylococcus aureus. Briefly: In vivo anti-virulence activity against Staphylococcus aureus Newman in mouse lethal infection model assessed as host survival rate at 0.1 mg bid for 3.5 days administered intraperitoneally 6 hrs post infection and measured on day 4. Format: functional. The essentials:
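In a lethal sepsis model, mice (n=15) were challenged with 2 × 10^8 CFU S. aureus Newman. Animal survival was recorded daily through day 8.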

Data set [19] addresses T2, 4,4'-diapophytoene desaturase (4,4'-diaponeurosporene-forming) (Staphylococcus aureus (strain USA300)) (UniProt Q2FDU6).
T2 sequence (whole entry): T1 sequence (Q2FDU6 whole entry)
As to conditions: Staphylococcus aureus LAC, 1 uM.

Calls of active or inactive are those of the source. A value given as a limit tells only on which side of the number the result lay.

One may read the IC50 as the concentration at which inhibition is half-maximal. As a reminder, the MIC80 is an inhibitory concentration at the 80% level, which refers to growth in some studies and to a panel of isolates in others. What is called Cmax is the maximum level reached in the sampled fluid or tissue. By Tmax is commonly meant the time at which the peak concentration occurs. What is called half-life is the time needed for the level to fall by half in the phase considered. What is called IC90 is the concentration at which the effect reaches the 90% level. `CN(C/C=C/c1ccc(-c2ccccc2)cc1)Cc1coc2ccccc12.Cl`: the IC50 turned out to be 1.9 nM in data set [1], 1.7 nM in [10] and 1.6 nM in data set [11]. Besides, the MIC80 against Trichophyton rubrum came to 64 µg/mL. Besides, the Cmax in data set [2] amounted to 213 ng/mL; in data set [4], 801 ng/mL. In addition, the Tmax in data set [3] stood at 2 h. The compound also gave a half-life in [5] of 3.35 h. Also, the outcome in the data set on Staphylococcus aureus [6] and in the data set with Staphylococcus aureus [14] was inactive. Besides, the result with Staphylococcus aureus [7] and in the data set on Staphylococcus aureus [13] was Active. Besides, the Activity is given as more than 95% with Staphylococcus aureus [8]; more than 95% in the data set on Staphylococcus aureus [9]; more than 54.3% in the data set on Staphylococcus aureus [12]; “Non-Toxic” in the data set with Rattus norvegicus [15]; “Non-Toxic” with Rattus norvegicus [16]. The concentration for an effect of 90% (IC90) with Staphylococcus aureus [17] was 1.8 nM. In addition, the figures for the Survival (in the data set on Staphylococcus aureus [18]; in data set [19]) were 80% and 0.7%, respectively.

In the case of `CN(C/C=C/c1ccc(-c2ccccc2)cc1)Cc1cccc2cc[nH]c12.Cl`, the IC50 in data set [1] was found to be 4 nM. For the same compound, the MIC80 against Trichophyton rubrum was more than 64 µg/mL. For the same compound, the outcome in the data set with Staphylococcus aureus [6] and in the data set with Staphylococcus aureus [7] was inactive. The Activity with Staphylococcus aureus [8] and with Staphylococcus aureus [9] was more than 95% throughout. In the data set with Staphylococcus aureus [17], the 90% effect concentration (IC90) stood at 2.6 nM.

The values above are taken from ChEMBL document CHEMBL4024779, “Novel Terminal Bipheny-Based Diapophytoene Desaturases (CrtN) Inhibitors as Anti-MRSA/VISR/LRSA Agents with Reduced hERG Activity” (J Med Chem, 2018).
